The list is not random: actives were taken first. Their share in the collection is about 2.4%.
INS-1E GSIS act: primary screen for activators of insulin secretion dependent on glucose, INS-1E cells, GLuc reporter luminescence | INS-1E GLuc reporter insulin secretion, 2-3 h | activation, % at 16.6 µM | 0.61% of 370,000 active | AID 743287;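 active means lowest replicate activation of at least 40%, so every replicate reaches that level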
Rtt109 Vps75: blocks Candida albicans Rtt109/Vps75 acetyltransferase activity. Q5AAJ8. purified Rtt109/Vps75, ThioGlo CoA-SH fluorescence, 4 h. inhibition, % at 34.9 µM. 0.16% of 330,000 active;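 active means inhibition of at least 50% in every replicate; inconclusive means best replicate reaches 50% inhibition but some replicates fall short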
dFosB act-1: enhances mouse delta FosB homodimer DNA binding; P13346; purified delta FosB, TAMRA-CDK5 oligo fluorescence polarization; percent of positive-control signal above neutral wells; activation, % at 25 µM; 0.99% of 340,000 active; AID 493131;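 active means mean activation above about 17%, with every replicate also reaching it, limit read from the data, passing the limit was not always enough; inconclusive means only one of the two conditions met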
Target sequence (P13346 whole entry, looked up): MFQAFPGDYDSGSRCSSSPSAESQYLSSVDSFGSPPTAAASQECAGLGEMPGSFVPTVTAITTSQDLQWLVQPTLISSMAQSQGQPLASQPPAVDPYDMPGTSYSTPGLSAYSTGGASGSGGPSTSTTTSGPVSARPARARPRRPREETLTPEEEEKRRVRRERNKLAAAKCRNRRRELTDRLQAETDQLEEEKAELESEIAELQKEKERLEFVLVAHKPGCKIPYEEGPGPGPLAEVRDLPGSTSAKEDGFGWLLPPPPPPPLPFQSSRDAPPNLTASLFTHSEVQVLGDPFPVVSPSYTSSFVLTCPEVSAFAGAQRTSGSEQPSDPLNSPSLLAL
miR122 inh: inhibitors of miR-122 in Huh7 cells. Huh7 miR-122 Renilla luciferase sensor, 48 h; neutral wells = 0, positive control = 100. activation (reporter increase), % at 12.5 µM. 0.3% of 340,000 active;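 active means mean replicate activation score at least 90 and every replicate individually at or above 90; inconclusive means only one of the two criteria met; inactive means neither criterion met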;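 further: higher luciferase means less miR-122 activity so hits act as miR-122 inhibitors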
Cneo AK release: Cryptococcus neoformans lysis via adenylate kinase release. 0.2% of 360,000 active. lysis activity, % at 15 µM. C. neoformans lysis, adenylate kinase release luminescence, 4 h; normalised: neutral wells 0, clomiphene wells 100;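 active means mean lysis activity across replicates of at least 80%, whatever share of replicates individually reach that level; inactive means mean lysis activity below 80%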
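Schedule: static 4 h at 37 °C with compound, 1 h detection; system: C. neoformans cells; benchmarks: Clomiphene as positive control; buffer or medium: fresh YPD medium; measure: luminescence rise reflecting yeast cell lysis; measured by: luminescent adenylate kinase detection reagent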
HIV Env fusion: HIV envelope-mediated fusion inhibition. AID 651610. inhibition, % at 12.3 µM. HeLa-JRFL Env/CEM21 cell fusion, luciferase. 1.1% of 360,000 active;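 active means mean replicate inhibition score of at least 50 and every replicate individually at or above 50; inconclusive means only one of the two criteria met; inactive means mean below 50 and not all replicates reaching 50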
dFosB act-2: activators of mouse delta FosB homodimer DNA binding; shares compounds with dFosB act-1; 2,400 tested, under 10 active; activation, % at 24.9 µM; purified delta FosB, TAMRA-CDK5 oligo fluorescence polarization; normalised: neutral wells 0, positive control 100;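 active means highest replicate activation at or above 34% and every replicate reaching that threshold; inconclusive means meets only one of the two criteria; inactive means meets neither criterion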;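 further: higher polarization means more probe DNA bound by delta FosB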
Hits are given with their value; - = inactive; ? = inconclusive; . = not tested or not shown; [ ] = another dose, or the depositor's remark.

SMILES	INS-1E GSIS act	Rtt109 Vps75	dFosB act-1	miR122 inh	Cneo AK release	HIV Env fusion	dFosB act-2
CCNC(=O)C[C@H]1CC[C@H]2[C@@H](COC[C@@H](O)CN2Cc2ccncc2)O1	-	.	.	-	-	-	.
Fc1ccc(C(c2nnnn2Cc2ccccc2)N2CCSCC2)cc1 (configuration not stated)	-	-	-	.	-	.	.
O=C(COc1ccc2c(c1)OCO2)Nc1ccc2c(c1)oc1ccccc12	81	-	81	-	-	.	-
C[C@H](CO)N1C[C@H](C)[C@@H](CN(C)C(=O)Nc2ccc(F)cc2)Oc2ccc(NS(=O)(=O)c3ccccc3)cc2CC1=O	-	.	.	-	-	.	.
Cc1cccc(NC(=O)c2cc3c(=O)n4ccccc4nc3s2)c1	-	-	16.3	-	-	-	-
C/C=C/c1cnc2c(c1)C(=O)N([C@H](C)CO)C[C@@H](C)[C@H](CN(C)Cc1ccc(F)cc1)O2	-	.	.	-	-	-	.
O=C(CCNC(=O)c1ccccc1Cl)NCCc1ccc(Cl)cc1	-	-	-	-	-	-	.
CCOc1ccc(CNC(=O)Cn2c(=O)c3cccn3c3ccccc32)cc1	-	-	41	-	-	-	-
CC1=C(C(N)=O)C(c2cccnc2)n2nc(SCc3ccccc3Cl)nc2N1 (configuration not stated)	.	-	101	-	-	.	-
COc1ccc(NC(=O)Cn2nnc(C(=O)NCCc3ccccc3)c2N)c(OC)c1	-	-	-	-	-	-	.
O=C(Nc1ccc(Cl)cc1)c1ccc(OC2CSC2)cc1	-	-	20.8	.	.	-	-
C[N+](C)(C)CC(=O)N/N=C/c1c2ccccc2cc2ccccc12	.	-	30.9	.	-	-	-
COc1cc(NC(=O)c2ccc3c(=O)n(Cc4ccco4)c(=S)[nH]c3c2)cc(OC)c1OC	.	-	31	-	-	-	-
C/C(=N\N=C(/N)SC1CC(=O)N(c2ccc(Cl)c(Cl)c2)C1=O)c1cccs1 (configuration not stated)	-	-	25	-	-	.	-
O=C(COC(=O)c1ccc2c(c1)C(=O)N(Cc1ccncc1)C2=O)Nc1cccc2ccccc12	-	-	27	-	.	-	-
CCOc1ccc(-c2cc(NC(=O)Cn3ncc4c3-c3ccccc3OC4)on2)cc1OCC	-	-	39.1	-	-	-	-
CN(CC(=O)Nc1cccc(Cl)c1)S(=O)(=O)c1ccc2c(c1)n(C)c(=O)c(=O)n2C	-	-	46	-	-	-	-
CN1CCN(C(c2ccccn2)c2cc(Cl)c3cccnc3c2O)CC1 (configuration not stated)	-	55.8	-	-	.	-	.
C[C@@H]1CN([C@@H](C)CO)C(=O)c2c(c3ccccc3n2C)-c2ccccc2CO[C@@H]1CN(C)C(=O)[C@@H](Cc1ccccc1)N(C)C	-	.	.	.	-	-	.
O=c1[nH]c2cc3c(cc2cc1C(c1nnnn1Cc1ccccc1)N1CCCCCC1)OCCO3 (configuration not stated)	.	-	27.9	-	-	-	-
O=C(N/N=C/c1ccc(F)cc1)c1cc(-c2ccc3c(c2)OCO3)n[nH]1	.	-	29	-	-	-	-
CCc1nnc(NC(=O)CSc2ccc(-c3nc4ccccc4[nH]3)cn2)s1	.	.	48.4	.	-	.	-
O=C(C[C@@H]1C[C@@H]2c3cc(NC(=O)C4CCOCC4)ccc3O[C@@H]2[C@@H](CO)O1)NCc1ccccc1F	-	.	.	-	-	-	.
O=C(C1=C[C@H](c2ccccc2)C[C@H](OCc2ccc(CO)cc2)O1)N1CCCC1	.	.	.	.	-	-	.
CCS(=O)(=O)N1CC(=O)N2[C@H](CO)[C@@H](c3ccc(C#Cc4ccc(F)cc4)cc3)[C@@H]2C1	-	.	.	.	.	.	.
SMILES	INS-1E GSIS act	Rtt109 Vps75	dFosB act-1	miR122 inh	Cneo AK release	HIV Env fusion	dFosB act-2
O=C(COc1ccccc1F)Nc1ccccc1C(=O)NC1CC1	-	-	-	.	-	-	.
Cc1ccc2nc(NC(=O)c3ccc4ncsc4c3)sc2c1	-	-	21.7	-	-	-	-
Cc1noc(C)c1NC(=O)N(C)C[C@H]1Oc2c(NC(=O)c3ccc(-c4nccs4)cc3)cccc2C(=O)N([C@@H](C)CO)C[C@H]1C	-	.	.	-	-	.	.
CCCC#Cc1ccc([C@H]2[C@@H](CO)N3C(=O)CN(C(=O)CN4CCOCC4)C[C@H]23)cc1	-	.	.	.	.	.	.
Cc1ccc(NC(=O)CSc2nnc(NC(=O)C3CC3)s2)cc1	-	-	31.1	-	-	-	-
COc1ccc(NC(=O)Cn2nnc(C(=O)NCc3cccs3)c2N)cc1Cl	-	-	35.3	-	-	-	-
COc1ccccc1CNC(=O)C[C@@H]1C[C@H]2c3cc(NS(=O)(=O)c4ccc(F)cc4)ccc3O[C@H]2[C@@H](CO)O1	-	.	.	-	-	-	.
COc1cccc(NC(=O)Cn2nnc(C(=O)NCCc3ccccc3)c2N)c1	-	-	37.1	-	-	-	-
O=C(CCC(=O)NNC(=O)COc1ccc(Br)cc1Br)NCc1ccccc1	-	-	34	-	.	-	-
CCOc1ccc(OCCCC(=O)Nc2cc(S(=O)(=O)N3CCOCC3)ccc2N2CCOCC2)cc1	-	-	-	-	-	.	.
O=c1[nH]c(Cn2nnc(-c3ccccc3)n2)nc2scc(-c3ccccc3)c12	.	-	34	-	-	.	-
Cc1cccc(C(=O)OCC(=O)c2c(C)[nH]c3ccccc23)c1O	-	-	28	.	-	-	-
Cc1ccc(S(=O)(=O)c2cn(CC(=O)Nc3ccccc3)c3ccc(F)cc3c2=O)cc1	-	-	30	-	-	-	-
CN(C)S(=O)(=O)c1ccc(C(=O)OCC(=O)c2ccc3c(c2)NC(=O)CO3)cc1	-	.	27.2	-	-	-	-
O=C(NNC(=O)c1cccc(S(=O)(=O)N2CCN(c3ccccc3)CC2)c1)c1ccc(Cl)cc1	-	-	57.6	.	.	.	-
C[C@H](CO)N1C[C@H](C)[C@H](CN(C)Cc2ccncc2)Oc2c(NC(=O)C3CC3)cccc2C1=O	-	.	.	-	-	-	.
COc1ccc(CN(C)C[C@@H]2OCCCC[C@H](C)Oc3ccc(NC(=O)Nc4ccc(OC)cc4)cc3C(=O)N([C@@H](C)CO)C[C@@H]2C)cc1	-	.	.	-	-	64.4[16.7 µM]	.
Cc1cc(C)c(OCC(=O)Nc2ccc(NC(=O)c3ccco3)cc2)c([N+](=O)[O-])c1	-	-	18	-	-	-	-
COC(=O)c1cn(NC(=O)COc2ccc(Cl)cc2)c(=O)c2ccccc12	.	-	32	-	-	-	-
O=C(C1CCC1)N1[C@H](CO)[C@@H](c2ccccc2)C12CN(CCC(F)(F)F)C2	-	.	.	.	.	.	.

Screening results from PubChem.
